In PMC8089085 (Drug Design, Development and Therapy, 2021):
Like-named read-outs stand apart in the source and are kept apart here.

Columns and labels:
healthy subjects = assay: Tolerability assessment; format: in vivo, human; conditions: after multiple administrations in healthy subjects
Procedure, shortened: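 Healthy subjects given at least one dose were followed from first administration to study end. Monitoring covered vital signs (systolic and diastolic pressure, pulse rate), physical examinations and adverse events. Events were elicited by nonleading open questioning and individual interviews, and each was judged for relation to the investigational drug.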

[1] = format: in vivo, human
Procedure, shortened: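 Randomized open-label three-way crossover in healthy subjects: six sequences, five per sequence, ≥7 days washout. SGLT2 inhibitor 25 mg, PPAR-γ agonist 0.5 mg or both given orally once daily for 5 days, fasting ≥8 h. EDTA plasma sampled predose and 0.33–24 h after fifth dose; UPLC-MS/MS, calibration 5.00–1000 ng/mL. Noncompartmental analysis; mixed-effect model giving geometric mean ratios with 90% CI.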

[2] = empagliflozin, with vs without lobeglitazone
[3] = lobeglitazone, with vs without empagliflozin

| 90% CI of AUCtau combination therapy-to-monotherapy ratio [1, 2] | 90% CI of Cmax,ss combination therapy-to-monotherapy ratio [1, 2] | 90% CI of AUCtau combination therapy-to-monotherapy ratio [1, 3] | 90% CI of Cmax,ss combination therapy-to-monotherapy ratio [1, 3] | SMILES | other tolerability parameters (laboratory test results, vital signs, physical examination) (healthy subjects) |
| --- | --- | --- | --- | --- | --- |
| 0.945–1.133 | 0.956–1.150 |  |  | OC[C@H]1O[C@@H](c2ccc(Cl)c(Cc3ccc(O[C@H]4CCOC4)cc3)c2)[C@H](O)[C@@H](O)[C@@H]1O [Empagliflozin] | no clinically significant findings |
|  |  | 0.851–1.018 | 0.869–0.995 | COc1ccc(Oc2cc(N(C)CCOc3ccc(CC4SC(=O)NC4=O)cc3)ncn2)cc1 (stereo not drawn) [Lobeglitazone] | no clinically significant findings |
